This note sets out measurements from the EternaBench riboswitch data.

The data set concerns MS2 coat protein. Briefly: apparent Kd, MS2 coat protein; higher = weaker binding; RNA-MaP array; FMN 200 µM where present. The gist of the method:
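Green signal was scaled to red-channel RNA signal and control-cluster median Fmax, and the apparent Kd was taken as the median of filtered per-cluster binding-curve fits. The binding series used SNAP-549-labelled MS2 coat protein from 0.7 or 1.5 nM, doubling to 3 µM, on designs transcribed by stalled E. coli RNA polymerase on Illumina sequencing-chip clusters. Each series ran without and then with constant ligand in 100 mM Tris-HCl pH 7.5, 80 mM KCl, 4 mM MgCl2, BSA, DTT, yeast tRNA and Tween-20.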

The mark [1] stands for this setting: designed as: OFF switch for flavin mononucleotide, no ligand.
[2] abbreviates: ligand present: flavin mononucleotide, designed as: OFF switch for flavin mononucleotide.
[3] abbreviates: designed as: ON switch for flavin mononucleotide, no ligand.
[4] abbreviates: ligand present: flavin mononucleotide, designed as: ON switch for flavin mononucleotide.

By apparent Kd is commonly meant the concentration giving half-maximal binding under the conditions of the assay. For “AGCAGACGAGGAUAUAGAUGGAAUGACAUGAGGAUCACCCAUGUGAUCGAUCUAUUUGAUUUAGAAGGUGUCUGCU”, the “apparent Kd” value under setting [1] came out at 12.5 nM and the “apparent Kd” value under setting [2] was 15.1 nM.

On to “GGGCUGUCAGGAUAUGCUAGUGCUAGUGAAAGCUAGUGCUAGUAGAAGGGACAUGAGGAUCACCCAUGUGGCCC”, for which the “apparent Kd” value under setting [1] came out at 31.4 nM and the “apparent Kd” value under setting [2] came out at 30.9 nM.

In the case of “GUUAGACAUGAGGAUCACCCAUGUGAGGAUAUGAUGCGAAUAAAGAAUGAAGUAAGCAUCAGAAGGCACAUAUG”, the “apparent Kd” value was found to be 267 nM under setting [1] and 381 nM under setting [2].

For the sequence “GGAAGAGUAGGAUAUACAUGAGGAUCACCCAUGUCCUGGAGAAGCAAUUCGAUAUCCUGUAGAAGGACUAAUCU”, the “apparent Kd” value by setting is: under setting [1], 40 nM; under setting [2], 36.1 nM.

Consider “CAAUAUAACACAGGAUAUGUCUCGUUUACAUGAGGAUCACCCAUGUCCGAAACAGAAGGGUGACCUGAUAUAGGACGUUAGGUG”, for which the “apparent Kd” value reads like this: under setting [3], 367 nM; under setting [4], 138 nM.

As for “CGCGGUACUUAGGUACCACACAUGAGGAUCACCCAUGUAUCACAGGAUAUGCAUGAUAUAUUCAGGCAGAAGGGUGAUCUUACC”, the “apparent Kd” value runs as follows: under setting [3], 37.8 nM; under setting [4], 99.4 nM.

For the sequence “UUUAAGCUCACAUGAGGAUCACCCAUGUCCGUUCGCCCGGACAGAAGGCACCCAUGACAAUGCGGUGAGGAUAUGUCAGCAAGG”, the “apparent Kd” value worked out at 120 nM under setting [3] and 13.1 nM under setting [4].

As for “UUAUGCUUAGAGAAGGUUCAAACUACAUAUUGCGCACAUGAGGAUCACCCAUGUUGGUGAAUAAGAAAGGAUAUUUGACUGUGC”, the “apparent Kd” value by setting is: under setting [1], 245 nM; under setting [2], 171 nM.

Take “UUAAUUAAUUAAUUGCAGAAUUACAUGAGGAUCACCCAUGUAUAGGAUAUCGUCAGGAAUACUGACGAGAAGGAUACAUACUGC”: the “apparent Kd” value runs as follows: under setting [1], 17.9 nM; under setting [2], 26.6 nM.

Take “CUGGUUGUCGAGGAUAUGUCCCGGCUCGCUGUCGCAGAAGGCGACACAUGAGGAUCACCCAUGUCGGUUCGCGU”: the “apparent Kd” value runs as follows: under setting [1], 34.6 nM; under setting [2], 30.5 nM.

As to “UAGUCGGUAGAUAAUAAUGAAUACAUGAGGAUCACCCAUGUAUAGGAUAUCGUCAGGAAUACUGACGAGAAGGAUACAUCCGAC”, the “apparent Kd” value runs as follows: under setting [1], 16.1 nM; under setting [2], 18.4 nM.

For the sequence “UAAGUUGAGGAGAAGGGAGCACAUGAGGAUCACCCAUGUGGUUCUUUGUGCUCAGGAUAUCCAUGGAGCGCCGACGCGUUCCCG”, the “apparent Kd” value turned out to be 89.2 nM under setting [1] and 15.6 nM under setting [2].

On to “UGGUACUAGGGAGGAUAUGGGAAGAUACAUGAGGAUCACCCAUGUUUAAGAAUGCCCAGAGGCAACUAGAAGGCCCUAGUACCU”, for which the “apparent Kd” value runs as follows: under setting [3], 66.2 nM; under setting [4], 16.9 nM.

As to “UGGUACAUGGGAGGAUAUCCUCAACAUGAGGAUCACCCAUGUAAGAAUUAUAAGCCGAAAGGCAUGGAGAAGGCCCAUGUACCU”, the “apparent Kd” value reads like this: under setting [3], 71.6 nM; under setting [4], 15.3 nM.

For the sequence “CGAUCGUGUAGAGGAUAUGUUAUACAUGAGGAUCACCCAUGUGAGGUGGAAAUAUUUAAUUACAUACAGAAGGCUACACGAUCG”, the “apparent Kd” value was found to be 269 nM under setting [1] and 227 nM under setting [2].

In the case of “UAAGAGUGAGGAUAUACGUCGCUGGUCCGGAUGGACGCAUGACAUGAGGAUCACCCAUGUAGAAGGCACAAAAC”, the “apparent Kd” value reads like this: under setting [1], 35 nM; under setting [2], 130 nM.

For the sequence “UUGUUAGGGAGAGGAUAUUGACAUGAGGAUCACCCAUGUAUUUGGGAGUGUUUACUGAAUUCUCACGAGAAGGCUUACAAAUUU”, the “apparent Kd” value is, setting by setting: under setting [1], 584 nM; under setting [2], 534 nM.

Consider “AACGCCAGUGAGAAGGCAUGUUCACAUGAGGAUCACCCAUGUAUACUCAUGAGGAUAUCAAAUGCGGACCAAAAUAAAAUAAGA”, for which the “apparent Kd” value is 464 nM under setting [3] and 26.6 nM under setting [4].

Consider “UUCAAAUUCGUAGGAUAUGUAUAUAAUUUCUACAUGAGGAUCACCCAUGUUACCAUUUUUUAGUGACAGAAGGACGUAAUCUAA”, for which the “apparent Kd” value runs as follows: under setting [3], 211 nM; under setting [4], 47.6 nM.

Turning to “AUAAUUUUAUAUAUCAUUUUAAUCAGAAGGCAUAACAUGAGGAUCACCCAUGUAAAUUAAUGUUAUGAGGAUAUGAUUUGGUUA”, the “apparent Kd” value reads like this: under setting [1], 26.1 nM; under setting [2], 147 nM.

With “GUCAGCUCGUGAGGAUAUACAUGUGCUGGAUACAGCACUAUUAUGUUCACAUGAGGAUCACCCAUGUAGAAGGCACGAGCUGAU”, the “apparent Kd” value under setting [1] was 16.2 nM and the “apparent Kd” value under setting [2] came to 21.7 nM.

For “CGUACACAUGAGGAUCACCCAUGUCAGAUUUGGUCAGGAUAUGGGCGGCAUCCGCUAUUGCCAGAAGGGACUGUUG”, the “apparent Kd” value runs as follows: under setting [3], 83.1 nM; under setting [4], 160 nM.

“UUAGGAUCAGGAUAUGAUGUUUUAAACAUGAGGAUCACCCAUGUAGAUCCUGAUUCAACAUCAGAAGGGAUAAUUU”: the “apparent Kd” value under setting [2] came to 21.5 nM.

“UUCUUACAUGAGGAUCACCCAUGUCAGGAUAUCUCCACACUGCGCUUGCGCAGUGUAUAGAGAAGGGACAGGCU”: the “apparent Kd” value under setting [1] is 49.4 nM and the “apparent Kd” value under setting [2] worked out at 47.5 nM.

For the sequence “GCCGAAAGUGUGAGGAUAUACCUAUGGAAACAUAGGUAGAAGGCACAUGAGGAUCACCCAUGUUCCUCAUCGGC”, the “apparent Kd” value under setting [1] worked out at 123 nM and the “apparent Kd” value under setting [2] was 623 nM.

In the case of “AAUCGGGAGCAGAAGGCAUGUCAUAAGACAUGAGGAUCACCCAUGUAGUUAAGGCGAAAGCCGCAUGAGGAUAUGCUCCCGUAA”, the “apparent Kd” value reads like this: under setting [3], 71.2 nM; under setting [4], 6.27 nM.

Take “CAGUACUGAGGAUAUACAUGAGGAUCACCCAUGUGUUCCAGCUAGGAAACUAGGAAAAGUAGAAGGCAGUACUG”: the “apparent Kd” value by setting is: under setting [1], 22.1 nM; under setting [2], 261 nM.

Consider “UUGUUACAUGAGGAUCACCCAUGUGAGGAUAUGGCCCGCCCGGCGUGAGCUGGUUUUGUCAGAAGGCGCGUGGG”, for which the “apparent Kd” value is, setting by setting: under setting [1], 111 nM; under setting [2], 159 nM.

Consider “AUGAGUAAAGCAGGAUAUCUAUUGUCUCAGUAACAUGAGGAUCACCCAUGUAGAGAAGGGCUUAGUCAUUCACUUCGGAGUUGU”, for which the “apparent Kd” value amounted to 14.8 nM under setting [1] and 38 nM under setting [2].

Consider “GGACGGUUAGUGAGGAUAUGCUCUACCUCGGUAGAGCAGAAGGCACAUGAGGAUCACCCAUGUGAUAACUGUUC”, for which the “apparent Kd” value reads like this: under setting [1], 18.6 nM; under setting [2], 21.8 nM.

On to “GGUCCACAUGAGGAUCACCCAUGUCAGGAUAUAUACGGCACAAUAAUAAGUGCCGCCCAUAGAAGGGACGCUGG”, for which the “apparent Kd” value was 15.7 nM under setting [1] and 26.1 nM under setting [2].

For “CAGGAUAGAGGAUAUACAUAGAUACAGGUUCAUGUAAUCCUACAUGAGGAUCACCCAUGUAGAAGGCUAUCCUG”, the “apparent Kd” value by setting is: under setting [1], 15 nM; under setting [2], 43.3 nM.

Consider “AGAAACUACGAGAAGGACAUGUGGUCCUUCAAUUACAUGAGGAUCACCCAUGUAGGAUAUCGUAGUUUCAGGAUCGUGAGAUCA”, for which the “apparent Kd” value under setting [1] stood at 12.7 nM and the “apparent Kd” value under setting [2] was 3.81 nM.

“UGUCCAUAGCAGAAGGACAUGAGGAUCACCCAUGUAAUCAUACAACCAAAUGUAGGAUAUGCUAUGGACUAAGAGCGAAAGCUC”: the “apparent Kd” value under setting [1] amounted to 7.5 nM and the “apparent Kd” value under setting [2] came to 34.4 nM.

For the sequence “AUCAUGCUCAAGAAGGACAUGAGGAUCACCCAUGUAGGAUAUUGGGCGGUCACUUCUAGCUUGUGUGUAUCUGAAUACUCCAGG”, the “apparent Kd” value under setting [3] amounted to 20.4 nM.

Take “GGAAAACAUGAGGAUCACCCAUGUGAGGAUAUCGAUGUCCAGAGGGAGGUGCGGGACUCGAGAAGGCACUUGGA”: the “apparent Kd” value turned out to be 34.2 nM under setting [1] and 82.8 nM under setting [2].

Regarding “GGUACUCAAAGAGUACGGAGUCGAACAUGAGGAUCACCCAUGUAGGAUAUGCUAAGCUUGAAGUUGCAGAAGGACAUGUGCAGC”, the “apparent Kd” value under setting [1] was found to be 10.7 nM and the “apparent Kd” value under setting [2] came out at 11.1 nM.

As for “AAAUGCCUGUCGAUGCUCGACAUGAGGAUCACCCAUGUAUAGCAGGAUAUGCAGAACUGACUCGUGCAGAAGGGCUAUACCUAC”, the “apparent Kd” value amounted to 17.8 nM under setting [1] and 37.4 nM under setting [2].

“UCGUGCCGGGUCACGAUUGACCCACAUGAGGAUCACCCAUGUAGAAGGACCAGCGUCGGCCCUUGGUAGGAUAUACAUGAGCUC”: the “apparent Kd” value under setting [1] was 94.8 nM and the “apparent Kd” value under setting [2] is 114 nM.

Turning to “GAUAGAGAGCAGGAUAUCUUGGAUAAGUAUUGUAGAGAAGGGCUCACAUGAGGAUCACCCAUGUGGUCCUAGAU”, the “apparent Kd” value is, setting by setting: under setting [1], 14.2 nM; under setting [2], 34.2 nM.

For the sequence “CUUUAGUGAGGAUAUCAGUAGUAAUACAAUAGUAUUACUACUGAGAAGGCACAUGAGGAUCACCCAUGUUUCUC”, the “apparent Kd” value reads like this: under setting [1], 31 nM; under setting [2], 136 nM.

Consider “AAAUAGCUAGAGGAUAUCGGAUAGGAUUUACUACGAGAAGGUUAGACAUGAGGAUCACCCAUGUUCUGUUGGGA”, for which the “apparent Kd” value by setting is: under setting [1], 41.5 nM; under setting [2], 39.2 nM.

Turning to “UGUUGUAAUACAGGAUAUAUAUUAUUUUUAUUUAUAGAAGGGUAAUCACAUGAGGAUCACCCAUGUAUAUACGAGGAAGAAGAG”, the “apparent Kd” value is, setting by setting: under setting [3], 209 nM; under setting [4], 251 nM.

Turning to “GGUAGAAACAUUAACAUGAGGAUCACCCAUGUCAAAAGAAAUGAGGAUAUCGUAUACAAUGUAUAUGAGAAGGCAUGGUCUACC”, the “apparent Kd” value was determined as 7.78 nM under setting [3] and 5.77 nM under setting [4].

For the sequence “UGGUACAUGGGAGGAUAUCAUGUACUUACAUGAGGAUCACCCAUGUCGAUGGAGACAUCGGAGAUUGAGAAGGCCCAUGUACCU”, the “apparent Kd” value worked out at 1220 nM under setting [3] and 42.2 nM under setting [4].

For the sequence “UACUUGUCAGGAUAUCUUACAUUUGCAUUAUAGCAACUCUUGGAGAAGGGACAUGAGGAUCACCCAUGUUUGGU”, the “apparent Kd” value reads like this: under setting [1], 70.8 nM; under setting [2], 317 nM.

For “AUAUGAUAGAUAGGAUAUACAUUGGAUUUAAAAGUAGAAGGAUCAAGUGGGAAAUGAACAUGAGGAUCACCCAUGUAAUAGGAU”, the “apparent Kd” value reads like this: under setting [3], 107 nM; under setting [4], 78.2 nM.

Take “AGGAGGUUAGGAUAUGCUGCUCGUCACUUGCGUGAUGAGUAGCAGAAGGGACAUGAGGAUCACCCAUGUAAAGA”: the “apparent Kd” value reads like this: under setting [1], 43.1 nM; under setting [2], 27.7 nM.

For “AGUUAGAUAGCGAUAUGAUCGAGAGAUCAUGUCGCUAAGUUUAGAAGGACAUGAGGAUCACCCAUGUAGGAUAUGGGAGUAGAA”, the “apparent Kd” value runs as follows: under setting [3], 149 nM; under setting [4], 53.9 nM.
